Screens as filed in PubChem.
Rows were chosen to be rich in hits. Some 4.6% of all compounds tested hit in one or more screens of this group.
TAAR1 antag – human TAAR1 antagonism; CHO RD-HGA16 TAAR1, Fluo-8 calcium fluorescence, antagonist; inhibition, % at 3 µM; hit rate 1.5% among 360,000;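 active = inhibition above a per-plate cutoff, the mean inhibition of test compounds on that plate plus 3 SD, cut at about 49% in these data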
Target sequence (Q96RJ0 whole entry, looked up): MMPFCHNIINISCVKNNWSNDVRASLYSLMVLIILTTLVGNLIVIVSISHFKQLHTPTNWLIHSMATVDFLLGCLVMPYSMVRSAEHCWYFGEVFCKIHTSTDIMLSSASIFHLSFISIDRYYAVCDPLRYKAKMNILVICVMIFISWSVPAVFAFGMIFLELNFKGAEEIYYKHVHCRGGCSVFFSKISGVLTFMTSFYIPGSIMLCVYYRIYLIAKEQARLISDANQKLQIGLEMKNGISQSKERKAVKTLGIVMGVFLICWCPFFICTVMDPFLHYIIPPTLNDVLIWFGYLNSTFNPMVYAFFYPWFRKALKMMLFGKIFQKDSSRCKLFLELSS
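System: CHO RD-HGA16 cells bearing hTAAR1. Reagent: EC80 β-phenethylamine stimulus. Schedule: seeding 17-24 h prior, 75-min 37 °C, 30-min RT dye loading. Signal: Fluo-8 intracellular calcium dye fluorescence, real-time kinetic reads. Read-out: % inhibition from peak post-agonist over basal fluorescence ratio. Benchmarks: vehicle wells and EC80 agonist wells. Replicates: n of 1.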
OX1R antag-1 – OX1R (human) antagonism | OX1R-expressing cells, FRET antagonist read-out | inhibition, % at 6.6 µM | hit rate 1.8% among 330,000 | AID 485270; in the data active = inhibition mostly above about 38%, no sharp cut-off; inactive = mostly below about 40%
OX1R antag-2 – human HCRTR1 antagonism | O43613 | CHO/OX1R cells, Fluo-8 calcium fluorescence, orexin A | inhibition, % at 5 µM | hit rate 0.43% among 330,000;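 active = inhibition above its plate's threshold, mean inhibition of all tested compounds on the plate plus 3 SD, cut at about 37% in these data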
GPR7 antagonist – antagonists of human GPR7 (neuropeptides B/W receptor 1) | P48145 | GPR7-expressing cells, fluorescence antagonist assay | inhibition, % at 4.4 µM | hit rate 1.1% among 290,000 | AID 1861; in the data active = inhibition above about 16%, passing the limit was not always enough;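 note: cells stimulated with the agonist NPW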
Target sequence (P48145 whole entry, looked up): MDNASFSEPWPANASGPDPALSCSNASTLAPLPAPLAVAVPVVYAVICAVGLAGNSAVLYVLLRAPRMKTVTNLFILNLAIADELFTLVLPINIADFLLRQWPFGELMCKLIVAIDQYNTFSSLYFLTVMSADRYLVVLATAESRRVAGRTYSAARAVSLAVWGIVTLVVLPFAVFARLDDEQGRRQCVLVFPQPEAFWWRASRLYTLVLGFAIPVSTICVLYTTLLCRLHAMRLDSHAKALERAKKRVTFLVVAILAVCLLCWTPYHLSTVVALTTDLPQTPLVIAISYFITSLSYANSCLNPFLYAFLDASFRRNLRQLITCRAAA
CHO parental Ca – signal in parental CHO cells, OX1R antagonist counter-screen; hit rate 0.63% among 330,000; inhibition, % at 5.6 µM; parental CHO-K1, ATP-induced calcium, Fluo-8 fluorescence;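 active = inhibition above that plate's mean sample inhibition plus 3 SD, cut at about 26% in these data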
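Measured by: calcium-sensitive Fluo-8 fluorescence / Test system: CHO parental line / Controls: ATP-challenged DMSO wells low, unchallenged DMSO wells high / Measure: % inhibition / Compound: single nominal dose of 5.6 µM per compound / Replicates: single well per compound, no replicates / Reagent: ATP as calcium-mobilizing challenge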
TAAR1 ag – human TAAR1 agonism; CHO RD-HGA16 TAAR1, Fluo-8 calcium fluorescence; vehicle wells 0%, saturating PEA agonist 100%; hit rate 0.99% among 360,000; activation, % at 3 µM; AID 624467; Q96RJ0;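 active = activation above the mean activation of all test compounds in the run plus 3 SD, cut at about 38% in these data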
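Test system: RD-HGA16 (CHO) cells co-expressing Gα16 and hTAAR1; dosing: one-point dosing at 3 µM (nominal); timing: 17-24 h seeding, 75 min 37 °C dye, 30 min RT; signal: kinetic Fluo-8 calcium fluorescence; read-out basis: % activation relative to PEA EC100 response; controls: DMSO and PEA EC100; replicates: n 1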
GPR7 antag conf – confirmation of human GPR7 antagonists; shares compounds with GPR7 antagonist; GPR7-expressing cells, calcium fluorescence antagonist mode; inhibition, % at 4.4 µM; hit rate 52% among 2,400; in the data active = inhibition above about 24%;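 note: stimulated with the GPR7 agonist NPW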
MCHR1 antag – MCHR1 (human) antagonism in GPR7 counter-screen; shares compounds with GPR7 antagonist; MCHR1-expressing cells, fluorescence antagonist assay; inhibition, % at 4.4 µM; hit rate 62% among 2,400; AID 2148; in the data active = inhibition above about 22%
A number is an active result; n = inactive; x = no result given; ! = repeats disagree.

SMILES | TAAR1 antag | OX1R antag-1 | OX1R antag-2 | GPR7 antagonist | CHO parental Ca | TAAR1 ag | others
COc1c(OP2(=S)OCC(C)(C)CO2)cnn(C2CCCCC2)c1=O | n | x | x | x | x | n
CC(C)Sc1nnc([C@@H](N)Cc2c[nH]c3ccccc23)o1 | n | 40 | n | n | n | n
O=c1[nH]c2ccccc2n1C1CCN(C(c2ccccc2OC(F)(F)F)c2nnnn2-c2ccc3c(c2)OCCO3)CC1 (stereo unspecified) | 51.8 | x | x | x | x | n
Ic1ccccc1CN[C@@H]1C2CCN(CC2)[C@@H]1C(c1ccccc1)c1ccccc1 | n | n | n | x | n | n
CN1CCc2cc(O)cc3c2[C@H]1Cc1ccc(O)c(O)c1-3 | n | n | n | x | n | n
COc1ccc(C(c2nnnn2-c2c(C)cccc2C)N2CCC(n3c(=O)[nH]c4ccccc43)CC2)cc1 (stereo unspecified) | n | x | x | x | x | n
COc1ccc(CN2CCN(C(=O)COc3cccc(C)c3)CC2)c(OC)c1 | n | x | x | n | x | n
COC(=O)C1=C(c2ccc3ccccc3c2)C[C@@H]2CC[C@H]1N2C | n | n | n | x | n | n
CCOc1ccc(Cl)cc1CNCCc1ccccc1F | n | n | n | 33 | n | n | GPR7 antag conf=49;MCHR1 antag=37
CCCCn1c(=O)c(C(=O)Nc2ccccc2F)c(O)c2ccccc21 | n | n | n | 96 | n | n | GPR7 antag conf=n;MCHR1 antag=n
O=C1/C(=C/c2ccccc2Cl)N2CCC1CC2 | n | n | n | n | n | n
O=C(C[N+]12CCC(CC1)C(CO)C2)c1ccc([N+](=O)[O-])cc1 (stereo unspecified) | n | 59 | n | n | n | n
Cc1nn(Cc2ccccc2)c(Cl)c1C(=O)OCC(=O)NCC1CCCO1 (stereo unspecified) | n | n | n | n | n | n
COc1ccc(-n2nnnc2C(c2cccc(OC)c2OC)N2CCC(n3c(=O)[nH]c4ccccc43)CC2)cc1 (stereo unspecified) | 55.5 | x | x | x | x | n
CN1CCC(N(C)c2nc(-c3ccc([N+](=O)[O-])cc3)nc3ccccc23)CC1 | n | x | x | n | x | n
COP(=O)(OC)C1(O)C(=O)Nc2ccc(Br)cc21 (stereo unspecified) | n | n | n | n | n | n
C/C=C(\C)C(=O)OC1C(C)=C2C(C1OC(=O)CCCCC)C(C)(OC(C)=O)CC(OC(=O)CCC)C1(O)C2OC(=O)C1(C)O (stereo unspecified) | x | n | 101 | x | 101 | x
COc1ccc(-c2cc(=NCC(=O)O)c3ccccc3o2)cc1 | x | 64.4 | n | n | n | x
CCCCCSc1cc(O)c(C(CNC)C(C)C)cc1OC (stereo unspecified) | n | n | n | 29 | n | n | GPR7 antag conf=42;MCHR1 antag=37
FC(F)(F)Oc1ccc(C2NCc3ccccc3-n3cccc32)cc1 (stereo unspecified) | n | n | n | n | n | n
COc1ccccc1CN1CCN(C(=O)COc2cccc(C)c2)CC1 | n | n | n | 14.5 | n | n
COc1ccccc1CNCCc1ccc(F)cc1 | n | n | n | n | n | 40.5
CN1CCN(Cc2c(F)cccc2Cl)CC1 | n | x | x | n | x | n
COc1cc(CCN)c(OC)cc1C | n | x | x | x | x | n
COc1cc(CNCCc2c[nH]c3ccccc23)cc(OC)c1 | n | n | n | 38 | n | n | GPR7 antag conf=n;MCHR1 antag=31
SMILES | TAAR1 antag | OX1R antag-1 | OX1R antag-2 | GPR7 antagonist | CHO parental Ca | TAAR1 ag | others
CN1CCc2cccc(Cl)c2CC1 | 85.6 | n | n | x | n | 102.2
CCCCCOc1ccc(C)cc1CN(CCCl)CCCl | n | n | n | 30 | n | n
C1=C(c2c[nH]c3ccccc23)CCNC1 | n | n | n | n | n | n
CCOC(=O)c1ccc(-[n+]2c(-c3ccccc3)cc(-c3ccccc3)cc2-c2ccccc2)cc1 | x | n | n | x | n | x
COC(=O)C1C(c2ccc(I)cc2)CC2CCC1N2C (stereo unspecified) | n | x | x | x | x | n
O=c1[nH]c2ccccc2n1C1CCN(C(CCc2ccccc2)c2nnnn2C2CCCC2)CC1 (stereo unspecified) | 55.6 | x | x | x | x | n
OC(CNC1CCCCCCC1)c1ccccc1 (stereo unspecified) | x | n | n | 22 | n | x | GPR7 antag conf=n;MCHR1 antag=n
c1ccc(-c2cc(-c3ccccc3)[n+](-c3ccccc3)c(-c3ccccc3)c2)cc1 | 72 | n | 84 | 97 | 84 | n | GPR7 antag conf=93;MCHR1 antag=87
O=C(NC1CN2CCC1CC2)c1ccc(Cl)cc1 (stereo unspecified) | n | x | x | x | x | n
CC(C)N1CC=C(c2c[nH]c3ccccc23)CC1 | n | n | n | n | n | 38.3
C=CCN1CC[C@]23c4c5ccc(O)c4OC2C(=O)CC[C@@]3(O)[C@H]1C5 (stereo partly specified) | n | x | x | x | x | n
CCC(c1nnnn1-c1ccc2c(c1)OCCO2)N1CCC(n2c(=O)[nH]c3ccccc32)CC1 (stereo unspecified) | 65.7 | x | x | x | x | n
COc1ccc(-c2nc3ccc(C(=O)N4CCC5(CC4)OCCO5)cc3nc2-c2ccc(OC)cc2)cc1 | n | n | n | n | n | n
CC12C=CC(=O)CC1CCC1C2CCC2(C)C(O)C(O)CC12 (stereo unspecified) | 57.6 | x | x | x | x | n
CC/C(=C\C=C\[C@@H]1C=C[C@@H]2CCC[C@H]2[C@@H]1C(=O)c1ccc[nH]1)[C@@H]1O[C@@H]([C@@H](C)C(=O)O)CC[C@@H]1C | x | n | n | n | 47.7 | x
Oc1ccc2c3c1O[C@H]1c4[nH]c5c(c4CC4(O)C(C2)N(CC2CC2)CCC314)CC1(O)[C@H]2Cc3ccc(O)c4c3[C@@]1(CCN2CC1CC1)C5O4 (stereo partly specified) | n | x | x | x | x | n
COc1ccc(-c2cc(=NCCCCCC(=O)O)c3cc(C)ccc3o2)cc1 | n | x | x | n | x | n
COC(=O)[C@@H]1[C@@H](C(=O)OC)C2(c3ccccc3-c3ccccc32)N(c2ccc(Cl)cc2)N1C#N | n | n | n | 15.8 | n | n
OC1(c2ccc(F)cc2)CC2CCC(C1)N2Cc1nnnn1C1CCCCC1 (stereo unspecified) | n | n | n | 33 | n | n | GPR7 antag conf=26;MCHR1 antag=n
